Results as given in ChEMBL document CHEMBL4028913, “Discovery of Novel Potent VEGFR-2 Inhibitors Exerting Significant Antiproliferative Activity against Cancer Cell Lines” (J Med Chem, 2018).
The source made the active and inactive calls. The calls are words filed in the database; no cut-off is given here.

Experiments:
[1] = system: MDA-MB-435; assay: Growth inhibition of human MDA-MB-435 cells at 10 uM after 72 hrs by CellTiter-Glo assay relative to control; type: functional; details: MDA-MB-435, 72 h, read-out: GI
Outline: (§1)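 Cells in exponential phase seeded at 2000–4000 cells/well, then exposed 72 h at 37 °C, 5% CO2 with 0.1% final DMSO. Single-point screen at 10 μM final. […] Read-out was CellTiter-Glo luminescence.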

[2] = system: MDA-MB-435; assay: Growth inhibition of human MDA-MB-435 cells after 72 hrs by CellTiter-Glo assay; type: functional, cell-based; details: MDA-MB-435, 72 h; outline: as §1
[3] = target: T1, Vascular endothelial growth factor receptor 2 (Homo sapiens, UniProt P35968)
[4] = system: Melanoma cell; assay: Potency index, ratio of sunitinib GI50 to test compound GI50 for human melanoma cells; type: functional
Outline: (§2)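 GI50 is the concentration giving 50% reduction in net protein increase relative to control. Potency index is the reference-drug GI50 divided by the test-compound GI50.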

[5] = target: Fibroblast growth factor receptor 1 (Homo sapiens) (UniProt P11362); assay: Inhibition of human FGFR1 at 0.5 uM relative to control
[6] = target: Proto-oncogene tyrosine-protein kinase Src (Homo sapiens) (UniProt P12931); details: at 0.5 µM
[7] = system: Melanoma cell; assay: Potency index, ratio of sorafenib GI50 to test compound GI50 for human melanoma cells; type: functional; outline: as §2
[8] = system: OVCAR-8; assay: Cytotoxicity against human OVCAR8 cells after 48 hrs by SRB assay; type: functional; details: OVCAR-8, 48 h
Outline: (§3)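 NCI-60 panel; cells grown in RPMI 1640 with 5% FBS and 2 mM L-glutamine, plated at 5000–40 000 cells/well by doubling time, preincubated 24 h (37 °C, 5% CO2). Drug added at five concentrations, 1-log steps from 10−4 to 10−8 M, for 48 h. Fixed with TCA, stained with 0.4% SRB, absorbance read at 515 nm. Percent growth computed against time-zero and untreated controls; GI50, TGI and LC50 derived.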

[9] = system: MDA-MB-435; assay: Cytotoxicity against human MDA-MB-435 cells after 48 hrs by SRB assay; type: functional; details: MDA-MB-435, 48 h; outline: as §3
[10] = system: ACHN; assay: Cytotoxicity against human ACHN cells after 48 hrs by SRB assay; type: functional; outline: as §3
[11] = target: Mitogen-activated protein kinase kinase kinase kinase 5 (Homo sapiens) (UniProt Q9Y4K4); assay: Inhibition of human KHS at 0.5 uM relative to control
[12] = Potency index, ratio of sorafenib GI50 to test compound GI50 for human breast cancer cells; type: functional, Breast cancer cell; outline: as §2
[13] = target: TRAF2 and NCK-interacting protein kinase (Homo sapiens) (UniProt Q9UKE5); assay: Inhibition of human TNIK at 0.5 uM relative to control
[14] = system: SNB-19; assay: Cytotoxicity against human SNB19 cells after 48 hrs by SRB assay; type: functional; details: SNB-19, 48 h; outline: as §3
[15] = system: UACC-62; assay: Cytotoxicity against human UACC62 cells after 48 hrs by SRB assay; type: functional; details: UACC-62, 48 h
Outline: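 NCI-60 panel, five doses at 1-log steps from 10−4 to 10−8 M. Cells grown in RPMI 1640 with 5% FBS and 2 mM L-glutamine, seeded at 5000–40 000 cells/well and preincubated 24 h. Tz plates were TCA-fixed at drug addition. Drug exposure 48 h at 37 °C, then TCA fixation, 0.4% SRB stain and absorbance at 515 nm. GI50 taken from percent growth relative to Tz and control.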

[16] = system: SN12C; assay: Cytotoxicity against human SN12C cells after 48 hrs by SRB assay; type: functional; outline: as §3
[17] = system: HUVEC; assay: Growth inhibition of HUVEC after 72 hrs by CellTiter-Glo assay; type: functional, cell-based; details: Homo sapiens; outline: as §1
[18] = Potency index, ratio of sunitinib TGI to test compound TGI for human renal cancer cells; type: functional, Renal cancer cell
[19] = system: Leukemia cell; assay: Potency index, ratio of sunitinib GI50 to test compound GI50 for human leukemia cells; type: functional; outline: as §2
[20] = target: T1, Vascular endothelial growth factor receptor 2; details: at 10 µM
[21] = system: HT-29; assay: Cytotoxicity against human HT-29 cells after 48 hrs by SRB assay; type: functional; details: HT-29, 48 h; outline: as §3
[22] = system: SF-295; assay: Cytotoxicity against human SF295 cells after 48 hrs by SRB assay; type: functional; details: SF-295, 48 h; outline: as §3
[23] = system: SK-MEL-5; assay: Cytotoxicity against human SK-MEL-5 cells after 48 hrs by SRB assay; type: functional; details: SK-MEL-5, 48 h; outline: as §3
[24] = Potency index, ratio of sunitinib GI50 to test compound GI50 for human breast cancer cells; type: functional, Breast cancer cell; outline: as §2
[25] = system: NCI/ADR-RES; assay: Potency index, ratio of sorafenib GI50 to test compound GI50 for human NCI-ADR-RES cells; type: functional; outline: as §2
[26] = system: SNB-75; assay: Cytotoxicity against human SNB75 cells after 48 hrs by SRB assay; type: functional; details: SNB-75, 48 h; outline: as §3
[27] = Potency index, ratio of sunitinib GI50 to test compound GI50 for human renal cancer cells; type: functional, Renal cancer cell
[28] = system: LOX IMVI; assay: Cytotoxicity against human LOXIMVI cells after 48 hrs by SRB assay; type: functional; outline: as §3
[29] = system: SR; assay: Cytotoxicity against human SR cells after 48 hrs by SRB assay; type: functional; outline: as §3
[30] = target: T1, Vascular endothelial growth factor receptor 2; details: at 0.5 µM
[31] = system: SF-268; assay: Cytotoxicity against human SF268 cells after 48 hrs by SRB assay; type: functional; details: SF-268, 48 h; outline: as §3
[32] = Potency index, ratio of sunitinib GI50 to test compound GI50 for human colon cancer cells; type: functional, Colon cancer cell; outline: as §2
[33] = system: OVCAR-5; assay: Cytotoxicity against human OVCAR5 cells after 48 hrs by SRB assay; type: functional; details: OVCAR-5, 48 h; outline: as §3
[34] = system: MOLT-4; assay: Cytotoxicity against human MOLT4 cells after 48 hrs by SRB assay; type: functional; details: MOLT-4, 48 h; outline: as §3
[35] = read-out: LC50 (the source's name)

T1 sequence (P35968 whole entry): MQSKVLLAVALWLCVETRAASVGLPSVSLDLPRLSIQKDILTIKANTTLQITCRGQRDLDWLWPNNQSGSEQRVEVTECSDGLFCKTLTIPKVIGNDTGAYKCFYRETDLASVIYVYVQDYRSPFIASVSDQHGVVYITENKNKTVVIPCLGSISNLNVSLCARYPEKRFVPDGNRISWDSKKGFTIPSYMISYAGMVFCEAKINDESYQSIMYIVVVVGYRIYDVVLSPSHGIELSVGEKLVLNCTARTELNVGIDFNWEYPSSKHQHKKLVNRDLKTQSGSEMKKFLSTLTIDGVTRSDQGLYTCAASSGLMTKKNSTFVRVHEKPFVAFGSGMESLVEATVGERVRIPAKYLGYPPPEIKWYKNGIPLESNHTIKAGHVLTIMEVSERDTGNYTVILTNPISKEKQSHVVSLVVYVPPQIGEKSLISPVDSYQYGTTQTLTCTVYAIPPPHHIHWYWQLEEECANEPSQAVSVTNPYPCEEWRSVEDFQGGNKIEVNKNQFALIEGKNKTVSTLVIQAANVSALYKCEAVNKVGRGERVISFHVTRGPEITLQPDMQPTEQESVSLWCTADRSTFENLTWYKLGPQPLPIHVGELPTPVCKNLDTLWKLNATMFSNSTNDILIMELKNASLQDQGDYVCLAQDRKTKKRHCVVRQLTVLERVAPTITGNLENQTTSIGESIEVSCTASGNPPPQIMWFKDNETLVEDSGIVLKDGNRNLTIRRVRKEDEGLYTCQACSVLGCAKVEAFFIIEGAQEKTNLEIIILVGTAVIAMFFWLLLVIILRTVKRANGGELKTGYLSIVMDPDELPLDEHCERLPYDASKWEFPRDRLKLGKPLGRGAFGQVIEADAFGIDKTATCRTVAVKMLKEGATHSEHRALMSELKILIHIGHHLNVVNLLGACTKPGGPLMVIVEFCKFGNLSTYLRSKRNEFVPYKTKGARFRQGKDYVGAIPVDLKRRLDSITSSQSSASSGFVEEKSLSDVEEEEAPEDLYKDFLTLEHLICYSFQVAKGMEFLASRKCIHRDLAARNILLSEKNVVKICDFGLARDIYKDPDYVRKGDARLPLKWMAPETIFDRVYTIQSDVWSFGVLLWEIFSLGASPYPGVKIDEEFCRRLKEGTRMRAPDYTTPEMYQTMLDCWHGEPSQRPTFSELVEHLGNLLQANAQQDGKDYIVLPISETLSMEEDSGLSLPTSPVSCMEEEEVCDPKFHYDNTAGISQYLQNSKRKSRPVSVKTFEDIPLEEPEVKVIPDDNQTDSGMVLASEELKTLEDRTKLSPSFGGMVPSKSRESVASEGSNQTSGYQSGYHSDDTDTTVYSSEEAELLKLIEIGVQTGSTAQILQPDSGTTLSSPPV
Sequence of TRAF2 and NCK-interacting protein kinase (Homo sapiens) (Q9UKE5 whole entry, looked up): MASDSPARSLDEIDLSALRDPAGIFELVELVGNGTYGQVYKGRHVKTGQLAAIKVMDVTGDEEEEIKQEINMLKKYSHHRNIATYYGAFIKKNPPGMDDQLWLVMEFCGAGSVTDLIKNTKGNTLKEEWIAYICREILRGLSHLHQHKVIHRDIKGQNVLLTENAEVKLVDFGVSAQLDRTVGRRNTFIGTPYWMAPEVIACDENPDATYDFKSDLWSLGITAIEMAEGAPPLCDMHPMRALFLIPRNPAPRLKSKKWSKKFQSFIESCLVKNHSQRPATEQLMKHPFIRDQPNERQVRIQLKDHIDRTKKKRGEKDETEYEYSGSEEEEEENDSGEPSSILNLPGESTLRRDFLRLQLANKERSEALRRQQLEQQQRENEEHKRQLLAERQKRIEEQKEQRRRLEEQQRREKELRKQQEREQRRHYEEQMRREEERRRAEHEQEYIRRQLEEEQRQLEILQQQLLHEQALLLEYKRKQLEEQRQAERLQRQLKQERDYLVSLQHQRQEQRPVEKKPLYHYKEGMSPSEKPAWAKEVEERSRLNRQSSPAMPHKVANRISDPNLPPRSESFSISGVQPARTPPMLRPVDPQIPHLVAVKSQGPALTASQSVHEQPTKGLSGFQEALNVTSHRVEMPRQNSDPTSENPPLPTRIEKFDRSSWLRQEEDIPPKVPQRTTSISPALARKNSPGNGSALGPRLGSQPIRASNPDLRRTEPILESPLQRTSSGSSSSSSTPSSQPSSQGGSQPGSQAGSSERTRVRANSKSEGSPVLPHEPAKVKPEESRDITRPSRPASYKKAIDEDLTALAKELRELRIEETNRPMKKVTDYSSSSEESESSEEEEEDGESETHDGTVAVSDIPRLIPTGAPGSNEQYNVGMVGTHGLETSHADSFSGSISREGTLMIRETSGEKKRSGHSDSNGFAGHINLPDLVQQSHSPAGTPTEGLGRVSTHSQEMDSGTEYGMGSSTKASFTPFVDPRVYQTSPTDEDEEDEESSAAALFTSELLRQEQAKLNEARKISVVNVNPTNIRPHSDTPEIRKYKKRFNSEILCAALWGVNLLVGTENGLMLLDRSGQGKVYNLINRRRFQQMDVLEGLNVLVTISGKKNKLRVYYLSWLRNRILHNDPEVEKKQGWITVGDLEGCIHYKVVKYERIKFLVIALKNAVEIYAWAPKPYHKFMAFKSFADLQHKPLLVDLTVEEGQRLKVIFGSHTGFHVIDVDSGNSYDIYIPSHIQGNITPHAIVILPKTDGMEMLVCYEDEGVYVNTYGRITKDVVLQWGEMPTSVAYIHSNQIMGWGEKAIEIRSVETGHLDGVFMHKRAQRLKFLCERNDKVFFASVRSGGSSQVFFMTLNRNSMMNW
Sequence of Mitogen-activated protein kinase kinase kinase kinase 5 (Homo sapiens) (Q9Y4K4 whole entry, looked up): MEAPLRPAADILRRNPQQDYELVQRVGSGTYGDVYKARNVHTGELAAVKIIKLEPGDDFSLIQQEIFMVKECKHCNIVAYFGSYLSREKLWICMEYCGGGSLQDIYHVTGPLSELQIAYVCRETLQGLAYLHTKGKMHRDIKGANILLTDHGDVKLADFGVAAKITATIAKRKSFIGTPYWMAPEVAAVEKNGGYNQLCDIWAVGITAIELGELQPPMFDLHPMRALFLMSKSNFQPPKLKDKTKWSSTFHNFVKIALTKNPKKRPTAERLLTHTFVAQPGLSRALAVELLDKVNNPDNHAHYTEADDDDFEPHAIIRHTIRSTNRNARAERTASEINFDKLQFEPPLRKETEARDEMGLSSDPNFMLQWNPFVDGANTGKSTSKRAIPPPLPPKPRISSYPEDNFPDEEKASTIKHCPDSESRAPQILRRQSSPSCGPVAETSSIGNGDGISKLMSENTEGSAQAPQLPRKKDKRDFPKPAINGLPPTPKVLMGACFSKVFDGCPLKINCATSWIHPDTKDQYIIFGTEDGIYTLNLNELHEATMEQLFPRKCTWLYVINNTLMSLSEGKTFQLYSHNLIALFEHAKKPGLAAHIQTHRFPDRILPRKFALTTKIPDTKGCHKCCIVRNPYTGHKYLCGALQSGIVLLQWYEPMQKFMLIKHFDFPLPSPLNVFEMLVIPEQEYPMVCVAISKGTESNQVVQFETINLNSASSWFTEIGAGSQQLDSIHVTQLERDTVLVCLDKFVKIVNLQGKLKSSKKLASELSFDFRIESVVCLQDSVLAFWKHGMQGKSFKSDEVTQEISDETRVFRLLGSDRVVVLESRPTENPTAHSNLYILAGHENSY
Sequence of Proto-oncogene tyrosine-protein kinase Src (Homo sapiens) (P12931 2-536 limits assumed): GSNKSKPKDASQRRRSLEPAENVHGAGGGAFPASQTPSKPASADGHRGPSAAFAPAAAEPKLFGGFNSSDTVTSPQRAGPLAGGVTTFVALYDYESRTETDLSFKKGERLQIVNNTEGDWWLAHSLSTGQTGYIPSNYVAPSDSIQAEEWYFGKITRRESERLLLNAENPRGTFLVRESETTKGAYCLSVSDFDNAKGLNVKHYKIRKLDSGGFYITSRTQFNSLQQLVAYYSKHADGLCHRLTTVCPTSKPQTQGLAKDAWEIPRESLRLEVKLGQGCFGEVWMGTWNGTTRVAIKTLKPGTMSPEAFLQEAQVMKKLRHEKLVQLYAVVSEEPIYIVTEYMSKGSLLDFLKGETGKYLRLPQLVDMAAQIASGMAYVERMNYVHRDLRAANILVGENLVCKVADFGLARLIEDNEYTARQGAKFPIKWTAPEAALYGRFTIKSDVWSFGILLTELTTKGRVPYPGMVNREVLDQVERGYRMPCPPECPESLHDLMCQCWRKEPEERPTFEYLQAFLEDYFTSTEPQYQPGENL
Sequence of Fibroblast growth factor receptor 1 (Homo sapiens) (P11362 22-822 limits assumed): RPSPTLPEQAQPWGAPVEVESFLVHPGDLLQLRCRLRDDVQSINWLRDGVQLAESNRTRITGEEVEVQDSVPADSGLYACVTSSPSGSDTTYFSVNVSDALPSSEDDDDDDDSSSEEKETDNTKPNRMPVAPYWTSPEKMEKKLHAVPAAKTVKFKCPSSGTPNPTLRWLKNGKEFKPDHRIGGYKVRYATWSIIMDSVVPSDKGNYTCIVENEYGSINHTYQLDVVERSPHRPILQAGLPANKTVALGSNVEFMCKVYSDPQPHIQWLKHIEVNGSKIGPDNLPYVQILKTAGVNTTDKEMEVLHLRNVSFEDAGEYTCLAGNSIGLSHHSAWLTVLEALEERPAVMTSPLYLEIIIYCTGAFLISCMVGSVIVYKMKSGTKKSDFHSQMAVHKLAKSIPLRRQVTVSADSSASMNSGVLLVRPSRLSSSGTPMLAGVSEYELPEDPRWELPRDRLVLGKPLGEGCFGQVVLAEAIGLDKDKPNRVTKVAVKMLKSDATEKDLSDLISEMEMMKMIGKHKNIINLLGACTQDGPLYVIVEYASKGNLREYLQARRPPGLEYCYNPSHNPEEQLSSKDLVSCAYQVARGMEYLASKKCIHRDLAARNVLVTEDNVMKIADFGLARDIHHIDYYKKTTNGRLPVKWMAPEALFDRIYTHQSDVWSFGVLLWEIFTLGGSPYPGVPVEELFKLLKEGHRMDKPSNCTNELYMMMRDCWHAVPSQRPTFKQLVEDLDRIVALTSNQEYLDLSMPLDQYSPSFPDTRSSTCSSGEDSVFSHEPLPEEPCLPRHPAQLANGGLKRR

## COc1cc2ncnc(Oc3ccc(NC(=O)Nc4ccc(CN5CCOCC5)c(C(F)(F)F)c4)c4ccccc34)c2cc1OC
[1]
  inhibition of growth at 10 µM: 98.4%
[2]
  IC50: 2360 nM
[3]
  IC50: 33.4 nM
[4]
  RatioGI50: 1.1 - 3.7
[5]
  inhibition: > 96%
[6]
  inhibition: Active
[7]
  RatioGI50: 1.6 - 2.9
[8]
  GI50: 400 nM
  TGI: 9550 nM
[8]; [35]
  CC50: > 100000 nM
[9]
  GI50: 370 nM
  TGI: 3390 nM
[9]; [35]
  CC50: 33900 nM
[10]
  GI50: 320 nM
  TGI: 1620 nM
[10]; [35]
  CC50: 14100 nM
[11]
  inhibition: Active
[12]
  RatioGI50: 3.9 - 9.5
[13]
  inhibition: Active
[14]
  GI50: 2570 nM
  TGI: 14100 nM
[14]; [35]
  CC50: 43600 nM
[15]
  GI50: 600 nM
  TGI: 3470 nM
[15]; [35]
  CC50: 18600 nM
[16]
  GI50: 290 nM
  TGI: 1860 nM
[16]; [35]
  CC50: 13200 nM
[17]
  IC50: 630 nM
[18]
  Ratio: 3.2
[19]
  RatioGI50: 5 - 7.7
[20]
  inhibition: 97.8%
[21]
  GI50: 450 nM
  TGI: 13200 nM
[21]; [35]
  CC50: > 100000 nM
[22]
  GI50: 1230 nM
  TGI: 6030 nM
[22]; [35]
  CC50: 30900 nM
[23]
  GI50: 450 nM
  TGI: 2690 nM
[23]; [35]
  CC50: 17000 nM
[24]
  RatioGI50: 5 - 7.7
[25]
  RatioGI50: 3.3
[26]
  GI50: 1050 nM
  TGI: 13800 nM
[26]; [35]
  CC50: 38900 nM
[27]
  RatioGI50: 6.8
[28]
  GI50: 1100 nM
  TGI: 2820 nM
[28]; [35]
  CC50: 7240 nM
[29]
  GI50: 690 nM
  TGI: 5370 nM
[29]; [35]
  CC50: > 100000 nM
[30]
  inhibition: Active
[31]
  GI50: 460 nM
  TGI: 15800 nM
[31]; [35]
  CC50: 79400 nM
[32]
  RatioGI50: 1.1 - 3.7
[33]
  GI50: 1070 nM
  TGI: 10500 nM
[33]; [35]
  CC50: > 100000 nM
[34]
  GI50: 190 nM
  TGI: 1820 nM
[34]; [35]
  CC50: > 100000 nM
